Holding throughout (type): ADME, Microsome
Data set [1] can be described thus: Metabolic stability in rat liver microsomes assessed as half life. The method, boiled down:
(§1)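 Stability in human or rat liver microsomes with compound at 1 µM, from DMSO solution.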
(Liver microsomes are vesicles of endoplasmic reticulum, rich in cytochrome P450 enzymes.)

The nature of data set [2]: Metabolic stability in human liver microsomes assessed as half life. The method, boiled down:
as §1

Data set [3] in a line: Metabolic stability in human liver microsomes assessed as half life in presence of NADPH. The method, boiled down:
(§2)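 Advanced stability in human or rat liver microsomes run with NADPH, with and without UDPGA, on compound from 1 µM DMSO solution.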

A short description of data set [4]: Metabolic stability in rat liver microsomes assessed as half life in presence of NADPH. The method, boiled down:
as §2

SMILES strings stand for the structures. A value given as a limit tells only on which side of the number the result lay.

As usually defined, the half-life is the time in which the quantity being followed falls by half. As for `CC(C)(C)OC(=O)N1CCC[C@H]1C(=O)N1CCC(NS(=O)(=O)c2cc(S(=O)(=O)c3ccccc3)ccc2C(F)(F)F)CC1`, the half-life in data set [1] and in data set [2] was above 1 min throughout.
With `CC(C)(C)CCN1CCC[C@H]1C(=O)N1CCC(NS(=O)(=O)c2cc(S(=O)(=O)c3ccccc3)ccc2C(F)(F)F)CC1`, the values for the half-life in data set [1] and in data set [2] were above 8 min and above 5 min, respectively.
Taken in the same sequence, the figures for `CC(C)(C)CC(=O)N1CCC[C@H]1C(=O)N1CCC(NS(=O)(=O)c2cc(S(=O)(=O)c3ccccc3)ccc2C(F)(F)F)CC1` were above 3 min and above 1 min.
Turning to `O=S(=O)(NC1CCNCC1)c1cc(S(=O)(=O)c2ccccc2)ccc1C(F)(F)F`, the half-life in data set [3] and in data set [4] was above 60 min each time.
As for `CC(C)(C)NC(=O)N1CCC[C@H]1C(=O)N1CCC(NS(=O)(=O)c2cc(S(=O)(=O)c3ccccc3)ccc2C(F)(F)F)CC1`, the results for the half-life in data set [1] and in data set [2] were above 3 min and above 2 min, respectively.

Source of the values: ChEMBL document CHEMBL1139350, “Modulation of Wnt signaling through inhibition of secreted frizzled-related protein I (sFRP-1) with N-substituted piperidinyl diphenylsulfonyl sulfonamides” (J Med Chem, 2009).
